ChEMBL document CHEMBL1123837, “1-Amino-substituted 4-methyl-5H-pyrido[3',4':4,5]pyrrolo[3,2-c]pyridines: a new class of antineoplastic agents” (J Med Chem, 1987)
Calls of active or inactive are those of the source. The rule behind the calls is not given here.

Columns and labels:
Mus musculus [1] = experiment: In vivo antitumor activity was determined against P388 leukemia cells expressed as treated/control at the dosage of 40 mg/kg; type: functional
Method in brief: (§1)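 Following NCI protocols, 10^6 viable P388 leukemia cells were inoculated ip on day 0 into male or female CDF1 hybrid mice, 10 per test group. Compounds in distilled water were given ip (0.1 mL/10 g body weight) at various doses on days 1–5. T/C = median survival day of treated / median survival day of negative controls × 100.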

Mus musculus [2] = experiment: In vivo antitumor activity was determined against P388 leukemia cells expressed as treated/control at the dosage of 20 mg/kg; type: functional; method in brief: as §1
Mus musculus [3] = experiment: In vivo antitumor activity was determined against P388 leukemia cells expressed as treated/control at the dosage of 10 mg/kg; type: functional; method in brief: as §1
L1210 = experiment: (§2) In vitro cytotoxicity against L1210 cells was determined after 48 hours of incubation; type: functional, Mus musculus; details: read-out: ID50 (the source's name)
Method in brief: (§3)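 Exponentially growing L1210 cells were cultured in RPMI 1640 with 2 mM glutamine, penicillin/streptomycin and 10% fetal calf serum, under 5% CO2 at 37 °C. Drugs dissolved in distilled water were added to cells at 0.8 × 10^5 cells/mL for 48 h, then cells were counted. ID50 was estimated by regression of dose-response data, as the mean of two values from two independent experiments.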

Mus musculus [4] = experiment: In vivo antitumor activity was determined against P388 leukemia cells expressed as treated/control at the dose of (1.25-20)mg/kg; IA = Inactive; type: functional, organism-based; method in brief: as §1
Calf thymus DNA = experiment: Binding affinity for DNA by ethidium bromide displacement assay; type: nucleic-acid assay; details: Bos taurus
Method in brief: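 Competitive ethidium bromide displacement with calf thymus DNA at 10 µg/mL in 20 mM Na phosphate buffer, 0.1 M NaCl, 1 mM EDTA, pH 7.4. The apparent DNA affinity constant is given in 10^6 M^-1 ± standard deviation, from 6 values across two independent experiments.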

Mus musculus [5] = experiment: In vivo antitumor activity was determined against P388 leukemia cells expressed as treated/control at yhe dose of 2.5-40 mg/kg; IA = Inactive; type: functional, organism-based; method in brief: as §1
Mus musculus [6] = experiment: In vivo antitumor activity was determined against P388 leukemia cells expressed as treated/control at the dose of 40 mg/kg; T = toxic at this dose; type: organism-based; set-up: dose 40 mg/kg; method in brief: as §1
Mus musculus [7] = experiment: In vivo antitumor activity was determined against P388 leukemia cells expressed as treated/control at the dose of (2.5-20)mg/kg; IA = Inactive; type: functional, organism-based; method in brief: as §1
[8] = as §2; type: cell-based; details: mouse, read-out: ID50; method in brief: as §3

Structure (SMILES) | K aff (Calf thymus DNA) | IC50 (L1210; Mus musculus, L1210, 48 h) [µM] | T/C (Mus musculus [5]) | other results
CCN(CC)CCCNc1ncc(C)c2[nH]c3ccncc3c12 | – | – | – | T/C (Mus musculus [1]): 155; T/C (Mus musculus [2]): 148; T/C (Mus musculus [3]): 135; IC50 (L1210): 0.34 µM
CCCN(CCC)CCCNc1[nH]cc(C)c2nc3ccncc3c1-2 | 8000 M⁻¹ | 3.3 | – | T/C (Mus musculus [4]): inactive
CCN(CC)CCCNc1[nH]ccc2nc3ccncc3c1-2 | 15000 M⁻¹ | – | – | T/C (Mus musculus [6]): Toxic; T/C (Mus musculus [7]): inactive; CC50 at 48 h [8]: 46 µM

More lines, main results first:

K aff (Calf thymus DNA) | Structure (SMILES) | IC50 (L1210; Mus musculus, L1210, 48 h) [µM] | T/C (Mus musculus [5]) | other results
0.06 | Cc1cnc(NCCCN2CCCCC2)c2c3cnccc3n(C)c12 | 3.6 | inactive | –
0.06 | Cc1cnc(NCCCN2CCCC2)c2c3cnccc3n(C)c12 | 1.6 | inactive | –
